Data on 44 molecules can be found in ChEMBL document CHEMBL1137845, “Discovery of N-propylurea 3-benzylpiperidines as selective CC chemokine receptor-3 (CCR3) antagonists” (Bioorg Med Chem Lett, 2004).

The target of test [1] is T1, C-C chemokine receptor type 3 (Homo sapiens) (UniProt P51677).
T1 sequence (whole entry): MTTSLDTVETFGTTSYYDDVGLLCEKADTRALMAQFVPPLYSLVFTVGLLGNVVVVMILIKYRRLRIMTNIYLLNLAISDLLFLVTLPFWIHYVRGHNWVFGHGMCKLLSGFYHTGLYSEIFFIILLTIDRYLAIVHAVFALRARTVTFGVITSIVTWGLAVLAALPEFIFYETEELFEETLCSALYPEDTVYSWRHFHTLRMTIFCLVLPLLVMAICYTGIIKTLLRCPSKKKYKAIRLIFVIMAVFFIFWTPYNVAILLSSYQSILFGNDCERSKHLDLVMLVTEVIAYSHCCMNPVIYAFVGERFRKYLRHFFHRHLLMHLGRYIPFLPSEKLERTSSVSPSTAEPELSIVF
The experiment in a line: Inhibitory concentration of compound against C-C chemokine receptor type 3 was determined using human [125I]eotaxin. As to conditions: concentration not given here. In short, it runs like this: (§1)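 Displacement of 150 pM 125I-labeled human eotaxin from CHO cells (5×10^5 per well), compound 0.0001–1 μM, in RPMI 1640 with 0.5% BSA, 10 mM HEPES, 5 mM MgCl2; filter plates pretreated with 5 μg/mL protamine in PBS pH 7.2. 30 min at room temperature, vacuum filtration, three washes with binding buffer plus 0.5 M NaCl, bound label by liquid scintillation counting.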

The target in test [2] is CC chemokine receptor 3 (Homo sapiens). In words: Binding affinity against CC chemokine receptor 3 was determined using human [125I]-eotaxin.
Test [3] has as its target T2, C-C chemokine receptor type 3 (Homo sapiens, UniProt P51677).
T2 sequence (P51677 whole entry): T1 sequence (whole entry)
The experiment in a line: Inhibitory concentration against C-C chemokine receptor type 3 using human [125I]eotaxin. An outline of the steps:
as §1

A short description of test [4]: Effective concentration determined in calcium mobilization assay. It counts as functional. An outline of the steps:
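Calcium flux in 2×10^5 eosinophils preloaded with Fluo-3AM, stimulated with 10 nM eotaxin, compound 0.0001–1 μM, in RPMI 1640 with 0.1% BSA, 20 mM HEPES and 2.5 mM probenecid; fluorescence read on a fluorescent imaging plate reader.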
On the technique in general: A change in cytosolic calcium serves as a functional read-out for many receptors and channels.

Test [5] addresses 5-hydroxytryptamine receptor 2A (Homo sapiens, UniProt P28223). The experiment in a line: Inhibition of binding to serotonin 5-hydroxytryptamine 2A receptor.
A short description of test [6]: Effect on chemotaxis of eosinophils was determined. It counts as functional.

Chain of 5-hydroxytryptamine receptor 2A (P28223 whole entry): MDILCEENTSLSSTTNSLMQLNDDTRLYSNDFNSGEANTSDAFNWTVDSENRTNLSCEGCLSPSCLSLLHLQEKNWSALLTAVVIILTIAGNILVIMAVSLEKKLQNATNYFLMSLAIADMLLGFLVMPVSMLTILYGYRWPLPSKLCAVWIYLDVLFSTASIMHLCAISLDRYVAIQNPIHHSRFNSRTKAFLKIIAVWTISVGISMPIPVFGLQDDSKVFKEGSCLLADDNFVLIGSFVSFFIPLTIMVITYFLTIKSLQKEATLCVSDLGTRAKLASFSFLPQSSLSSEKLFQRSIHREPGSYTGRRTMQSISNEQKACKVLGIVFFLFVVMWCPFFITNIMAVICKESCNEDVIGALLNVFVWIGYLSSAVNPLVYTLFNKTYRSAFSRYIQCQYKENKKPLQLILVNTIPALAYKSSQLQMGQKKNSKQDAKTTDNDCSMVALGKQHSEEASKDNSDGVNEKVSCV

In the case of `COc1cccc(NC(=O)NCCCN2CCCC(CCc3ccccc3)C2)c1` (stereo unspecified), the inhibition in test [1] worked out at 84%. Also, the IC50 in test [2] turned out to be 0.787 µM.

The molecule `O=C(NCCCN1CCC[C@@H](Cc2ccc(F)cc2)C1)Nc1cccc(-c2nnco2)c1` had a half-maximal inhibitory concentration (IC50) in test [3] of 0.0036 µM. Further, in test [4], the EC50 is 0.045 µM. For `CC(=O)c1cccc(NC(=O)NCCCN2CCN(C(C)=O)C(Cc3ccc(F)cc3)C2)c1` (stereo unspecified), in test [1], the inhibition amounted to 0%. Take `N#Cc1cccc(NC(=O)NCCCN2CCCC(Cc3ccc(F)cc3)C2)c1` (stereo unspecified): in test [3], half-maximal inhibition (IC50) required 0.029 µM. In test [5], this molecule yielded a Ki of 2.31 µM. Molecule `CC(=O)c1cc(NC(=O)NCCCN2CCC[C@@H](Cc3ccc(F)cc3)C2)cc(-c2nnnn2C)c1` displayed an IC50 in test [3] of 0.0026 µM.

The molecule `N#Cc1cccc(NC(=O)NCCCN2CCCC(Cc3ccccc3F)C2)c1` (stereo unspecified) showed an IC50 in test [3] of 0.038 µM. In addition, in test [5], the affinity corresponds to a Ki of 2.24 µM.

`CC(C)n1nnnc1-c1cccc(NC(=O)NCCCN2CCC[C@@H](Cc3ccc(F)cc3)C2)c1` had an IC50 in test [3] of 0.0031 µM. This counts as single-digit nanomolar. `COc1cccc(NC(=O)NCCCN2CCC(Cc3ccc(F)cc3)CC2)c1` gave a Ki in test [5] of 0.224 µM.

In turn, `CC(=O)c1cccc(NC(=O)NCCCN2C[C@@H]3C[C@@H](c4ccc(F)cc4)[C@@H]3C2)c1` showed an inhibition in test [1] of 68%. As for `Cn1nnnc1-c1cc(NC(=O)NCCCN2CCC[C@@H](Cc3ccc(F)cc3)C2)cc(-c2ccccc2)c1`, half-maximal inhibition in test [3] (IC50) required 0.0024 µM. `N#Cc1cccc(NC(=O)NCCCN2CCC(Cc3ccccc3)CC2)c1` gave a Ki in test [5] of 0.77 µM.

Take `CC(=O)c1cccc(NC(=O)NCCCN2C[C@H]3Cc4ccc(F)cc4C[C@H]3C2)c1`: the IC50 in test [3] was 0.056 µM. This counts as double-digit nanomolar.

Turning to `N#Cc1cccc(NC(=O)NCCCN2CCCC(Cc3ccc(C(F)(F)F)cc3)C2)c1` (stereo unspecified), the inhibition in test [1] was found to be 11%. `N#Cc1cccc(NC(=O)NCCCN2CCCC(Cc3cccc(F)c3)C2)c1` (stereo unspecified): the IC50 in test [3] was 0.243 µM. In turn, `CC(=O)c1cccc(NC(=O)NCCCN2CC3(Cc4ccc(F)cc4)CCC2CC3)c1` gave an IC50 in test [3] of 0.039 µM. For the molecule `Cc1cc(NC(=O)NCCCN2CCC[C@@H](Cc3ccc(F)cc3)C2)cc(-c2nnnn2C)c1`, half-maximal inhibition in test [3] (IC50) required 0.0015 µM. Further, the EC50 in test [6] was found to be 0.001 µM; in test [4], 0.0009 µM.

The molecule `CC(=O)c1cccc(NC(=O)NCCCN2[C@@H]3CC[C@H]2C[C@@H](Cc2ccc(F)cc2)C3)c1` (stereo in doubt; 21) registered an IC50 in test [3] of 0.0074 µM. Consider `COc1cccc(NC(=O)NCCCN2CCCC(Cc3ccccc3)C2)c1` (stereo unspecified), for which 0.055 µM corresponded to half-maximal inhibition in test [3] (IC50). The same molecule returned an inhibition constant (Ki) in test [5] of 0.913 µM. For the molecule `CC(=O)c1cc(NC(=O)NCCCN2CCC[C@@H](Cc3ccc(F)cc3)C2)cc(C(C)=O)c1`, 0.0012 µM corresponded to half-maximal inhibition in test [3] (IC50). In test [6], the EC50 was determined as 0.003 µM. In turn, `CCn1nnnc1-c1cccc(NC(=O)NCCCN2CCC[C@@H](Cc3ccc(F)cc3)C2)c1` displayed a half-inhibitory concentration (IC50) in test [3] of 0.0012 µM. In the case of `COc1cccc(NC(=O)NCCCN2CCOC(Cc3ccccc3)C2)c1` (stereo unspecified), the inhibition in test [1] is 14%. In test [3], `N#Cc1cccc(NC(=O)NCCCN2CCCC(Cc3ccc(F)cc3F)C2)c1` (stereo unspecified) yielded an IC50 of 0.019 µM. For the same molecule, the inhibitory constant (Ki) in test [5] was determined as 2.35 µM. In test [3], `Cn1nnnc1-c1cc(CO)cc(NC(=O)NCCCN2CCC[C@@H](Cc3ccc(F)cc3)C2)c1` registered an IC50 of 0.0009 µM. Consider `CNC(=O)c1cc(NC(=O)NCCCN2CCC[C@@H](Cc3ccc(F)cc3)C2)cc(-c2nnnn2C)c1`, for which the IC50 in test [3] was determined as 0.0007 µM. Further, the EC50 was less than 0.001 µM in test [6] and 0.0006 µM in test [4]. Molecule `CC(=O)c1cccc(NC(=O)NCCCN2[C@@H]3CC[C@H]2C[C@@H](Cc2ccc(F)cc2)C3)c1` (stereo in doubt; 22) displayed an IC50 in test [3] of 0.047 µM. The same measure, in the same setting: next, `O=C(NCCCN1CCC[C@@H](Cc2ccc(F)cc2)C1)Nc1cccc(-c2cnco2)c1`: 0.0079 µM. Still for that read-out and setting: as for `O=C(NCCCN1CCC[C@@H](Cc2ccc(F)cc2)C1)Nc1cccc(-n2ccnc2)c1`, the figure is 0.0071 µM. In test [3], `Cn1nnnc1-c1cc(NC(=O)NCCCN2CCC[C@@H](Cc3ccc(F)cc3)C2)cc(-c2nnnn2C)c1` yielded an IC50 of 0.0007 µM. For the same molecule, the concentration for a half-maximal effect (EC50) in test [6] came to 0.0004 µM; in test [4] it was 0.00076 µM. Consider `CC(=O)c1cccc(NC(=O)NCCCN2CC3CCC2[C@@H](Cc2ccc(F)cc2)C3)c1` (stereo partly specified), for which, in test [3], inhibition was half-maximal at 0.169 µM (IC50). In other words, the sub-micromolar range.

Molecule `CC(=O)c1cccc(NC(=O)NCCCN2C[C@@H]3Cc4ccc(F)cc4C[C@H]3C2)c1` returned an IC50 in test [3] of 0.049 µM.

`CC(=O)c1cccc(NC(=O)NCCCN2CC3CCC2[C@H](Cc2ccc(F)cc2)C3)c1` (stereo partly specified): the concentration for half-maximal inhibition (IC50) in test [3] was determined as 0.802 µM. This IC50 lies about 16-fold higher than the previous one. `N#Cc1cccc(NC(=O)NCCCN2CCCC(Cc3ccccc3)C2)c1` (stereo unspecified) came in with an IC50 in test [3] of 0.041 µM. The Ki in test [5] is 2.94 µM.

The molecule `Cn1nnnc1-c1cc(NC(=O)NCCCN2CCC[C@@H](Cc3ccc(F)cc3)C2)cc(C(F)(F)F)c1` showed a half-inhibitory concentration (IC50) in test [3] of 0.0012 µM. In other words, the single-digit nanomolar range. With `N#Cc1cccc(NC(=O)NCCCN2CCOC(Cc3ccccc3)C2)c1` (stereo unspecified), in test [1], the inhibition is 36%. With `CC(=O)c1cccc(NC(=O)NCCCN2CCC[C@H](Cc3ccc(F)cc3)C2)c1`, the concentration for half-maximal inhibition (IC50) in test [3] stood at 0.039 µM. `COc1cccc(CC2CCCN(CCCNC(=O)Nc3cccc(C#N)c3)C2)c1` (stereo unspecified) returned an inhibition in test [1] of 31%. `COc1cccc(NC(=O)NCCCN2CCC(Cc3ccccc3)CC2)c1` yielded an inhibition constant Ki in test [5] of 0.613 µM. In test [5], `N#Cc1cccc(NC(=O)NCCCN2CCC(Cc3ccc(F)cc3)CC2)c1` yielded a Ki of 0.167 µM. On to `Cn1nnnc1-c1cccc(NC(=O)NCCCN2CCC[C@@H](Cc3ccc(F)cc3)C2)c1`, for which the half-inhibitory concentration (IC50) in test [3] turned out to be 0.0006 µM. The concentration for a half-maximal effect (EC50) amounted to 0.0032 µM in test [6] and 0.0013 µM in test [4]. The corresponding values for `Cn1nnnc1-c1cc(Br)cc(NC(=O)NCCCN2CCC[C@@H](Cc3ccc(F)cc3)C2)c1` are 0.0031 µM, less than 0.001 µM and 0.0034 µM. Molecule `N#Cc1cccc(NC(=O)NCCCN2CCC(Cc3ccc(F)cc3)C2)c1` (stereo unspecified) displayed an IC50 in test [3] of 0.031 µM. In test [5], this molecule showed a Ki of 0.178 µM. In the case of `N#Cc1cccc(NC(=O)NCCCN2CCCC(CCc3ccccc3)C2)c1` (stereo unspecified), in test [1], the inhibition was found to be 66%. As to `CC(=O)c1cccc(NC(=O)NCCCN2CCC[C@@H](Cc3ccc(F)cc3)C2)c1`, the IC50 in test [3] was found to be 0.0025 µM. In addition, the values for the EC50 in test [6] and in test [4] were 0.025 µM and 0.0024 µM, respectively. In test [5], affinity was put at a Ki of 1.35 µM. Regarding `CC(=O)c1cccc(NC(=O)NCCCN2CCC(Cc3ccc(F)cc3)CC2)c1`, the inhibitory constant (Ki) in test [5] was found to be 0.193 µM.

One may read the inhibition as how much of the control response was suppressed. A low value points to a response near the control. One may read the IC50 as the midpoint of a concentration-inhibition curve. A low value points to greater potency in that assay. Usually EC50 stands for the concentration at which the effect is half-maximal. Usually Ki stands for the equilibrium dissociation constant of an inhibitor or competing ligand from its target. High values mean lower affinity, low ones higher affinity.
